Test results reported in ChEMBL document CHEMBL2146441, “2,6-Disubstituted imidazo[2,1-b][1,3,4]thiadiazoles: search for anticancer agents” (2012).

How the values were obtained:
Type in all cases: functional
NCI-H460 = experiment: Cytotoxicity against human NCI-H460 cells assessed as cell growth at 10^-5 M after 48 hrs by SRB assay; conditions: NCI-H460, 48 h, read-out: Activity
HCC 2998 = experiment: Cytotoxicity against human HCC2998 cells assessed as cell growth at 10^-5 M after 48 hrs by SRB assay; conditions: HCC 2998, 48 h, read-out: Activity
Procedure, shortened: (§1)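 NCI-60 five-dose screen. Cells were grown in RPMI 1640 with 5% FBS and seeded at 5000–40,000 cells/well according to doubling time. They were pre-incubated 24 h at 37 °C in 5% CO₂, and time-zero (Tz) plates were TCA-fixed at drug addition. Five 10-fold dilutions of DMSO stock were applied for 48 h. Read-out was SRB staining, 515 nm absorbance, with percent growth calculated versus Tz and untreated control.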

SW-620 [1] = experiment: Cytotoxicity against human SW620 cells assessed as cell growth at 10^-5 M after 48 hrs by SRB assay; conditions: SW-620, 48 h, read-out: Activity
SF-539 = experiment: Cytotoxicity against human SF539 cells assessed as cell growth at 10^-5 M after 48 hrs by SRB assay; conditions: SF-539, 48 h, read-out: Activity
SNB-19 = experiment: Cytotoxicity against human SNB19 cells assessed as cell growth at 10^-5 M after 48 hrs by SRB assay; conditions: SNB-19, 48 h, read-out: Activity
MDA-MB-435 = experiment: Cytotoxicity against human MDA-MB-435 cells assessed as cell growth at 10^-5 M after 48 hrs by SRB assay; conditions: MDA-MB-435, 48 h, read-out: Activity
UACC-62 [2] = experiment: Cytotoxicity against human UACC62 cells assessed as cell growth at 10^-5 M after 48 hrs by SRB assay; conditions: UACC-62, 48 h, read-out: Activity
IGROV-1 = experiment: Cytotoxicity against human IGROV1 cells assessed as cell growth at 10^-5 M after 48 hrs by SRB assay; conditions: IGROV-1, 48 h, read-out: Activity; procedure, shortened: as §1
SW-620 [3] = experiment: Growth inhibition of human SW620 cells after 48 hrs by SRB assay; conditions: SW-620, 48 h; for CC50: read-out: LC50 (the source's name)
Procedure, shortened: (§2)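 Adherent NCI-60 lines grown in RPMI 1640 with 5% FBS, seeded at 5000–40,000 cells/well, and preincubated 24 h at 37 °C, 5% CO2. Compound, stocked in DMSO, given either once at 10^-5 M or at five 10-fold dilutions for 48 h. Cells fixed with cold TCA (final 10%), stained with 0.4% SRB, and read at 515 nm. GI50 taken as 50% reduction in net protein increase versus time-zero and control plates.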

SK-MEL-2 = experiment: Growth inhibition of human SK-MEL-2 cells after 48 hrs by SRB assay; conditions: SK-MEL-2, 48 h; for CC50: read-out: LC50 (the source's name); procedure, shortened: as §2
T47D [4] = experiment: Cytotoxicity against human T47D cells assessed as cell growth at 10^-5 M after 48 hrs by SRB assay; conditions: read-out: Activity
HCT-116 = experiment: Cytotoxicity against human HCT116 cells assessed as cell growth at 10^-7 M after 48 hrs by SRB assay; conditions: HCT-116, 48 h, read-out: Activity; procedure, shortened: as §1
MOLT-4 = experiment: Cytotoxicity against human MOLT4 cells assessed as cell growth at 10^-4 M after 48 hrs by SRB assay; conditions: MOLT-4, 48 h, read-out: Activity
OVCAR-5 = experiment: Cytotoxicity against human OVCAR5 cells assessed as cell growth at 10^-4 M after 48 hrs by SRB assay; conditions: OVCAR-5, 48 h, read-out: Activity
ACHN = experiment: Cytotoxicity against human ACHN cells assessed as cell growth at 10^-4 M after 48 hrs by SRB assay; conditions: read-out: Activity
Procedure, shortened: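 NCI-60 screen: lines kept in RPMI 1640 with 5% FBS, seeded at 5000–40,000 cells/well by doubling time, preincubated 24 h at 37 °C in 5% CO2. Time-zero plates TCA-fixed at drug addition. DMSO stocks diluted in medium, 48 h exposure. Fixation in cold TCA (final 10% adherent, 16% suspension), 0.4% SRB stain, solubilised in 10 mM Tris base, A515. Percent growth computed against control and time-zero.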

MDA-MB-468 [5] = experiment: Cytotoxicity against human MDA-MB-468 cells assessed as cell growth at 10^-4 M after 48 hrs by SRB assay; conditions: MDA-MB-468, 48 h, read-out: Activity
SK-OV-3 = experiment: Cytotoxicity against human SKOV3 cells assessed as cell growth at 10^-7 M after 48 hrs by SRB assay; conditions: SK-OV-3, 48 h, read-out: Activity
RXF 393 [6] = experiment: Cytotoxicity against human RXF393 cells assessed as cell growth at 10^-7 M after 48 hrs by SRB assay; conditions: RXF 393, 48 h, read-out: Activity
MCF7 = experiment: Cytotoxicity against human MCF7 cells assessed as cell growth at 10^-7 M after 48 hrs by SRB assay; conditions: MCF7, 48 h, read-out: Activity
T47D [7] = experiment: Cytotoxicity against human T47D cells assessed as cell growth at 10^-7 M after 48 hrs by SRB assay; conditions: read-out: Activity
MDA-MB-468 [8] = experiment: Cytotoxicity against human MDA-MB-468 cells assessed as cell growth at 10^-7 M after 48 hrs by SRB assay; conditions: MDA-MB-468, 48 h, read-out: Activity
NCI-H522 = experiment: Cytotoxicity against human NCI-H522 cells assessed as cell growth at 10^-8 M after 48 hrs by SRB assay; conditions: NCI-H522, 48 h, read-out: Activity
HCT-15 = experiment: Cytotoxicity against human HCT15 cells assessed as cell growth at 10^-8 M after 48 hrs by SRB assay; conditions: HCT-15, 48 h, read-out: Activity; procedure, shortened: as §1
Malme-3M [9] = experiment: Cytotoxicity against human MALME-3M cells assessed as cell growth at 10^-8 M after 48 hrs by SRB assay; conditions: read-out: Activity
UACC-62 [10] = experiment: Cytotoxicity against human UACC62 cells assessed as cell growth at 10^-8 M after 48 hrs by SRB assay; conditions: UACC-62, 48 h, read-out: Activity
PC-3 = experiment: Cytotoxicity against human PC3 cells assessed as cell growth at 10^-8 M after 48 hrs by SRB assay; conditions: PC-3, 48 h, read-out: Activity
T47D [11] = experiment: Cytotoxicity against human T47D cells assessed as cell growth at 10^-8 M after 48 hrs by SRB assay; conditions: read-out: Activity
LOX IMVI = experiment: Cytotoxicity against human LOXIMVI cells assessed as cell growth at 10^-6 M after 48 hrs by SRB assay; conditions: read-out: Activity
Malme-3M [12] = experiment: Cytotoxicity against human MALME-3M cells assessed as cell growth at 10^-6 M after 48 hrs by SRB assay; conditions: read-out: Activity
[13] = Cytotoxicity against human NCI-ADR-RES cells assessed as cell growth at 10^-6 M after 48 hrs by SRB assay; conditions: read-out: Activity
RXF 393 [14] = experiment: Cytotoxicity against human RXF393 cells assessed as cell growth at 10^-6 M after 48 hrs by SRB assay; conditions: RXF 393, 48 h, read-out: Activity
T47D [15] = experiment: Cytotoxicity against human T47D cells assessed as cell growth at 10^-6 M after 48 hrs by SRB assay; conditions: read-out: Activity

Row | SMILES | growth at 10 µM (NCI-H460) | growth at 10 µM (HCC 2998) | growth at 10 µM (SW-620 [1]) | growth at 10 µM (SF-539) | growth at 10 µM (SNB-19) | growth at 10 µM (MDA-MB-435) | growth at 10 µM (UACC-62 [2]) | growth at 10 µM (IGROV-1) | GI50 (SW-620 [3]) | TGI (SW-620 [3]) | CC50 (SW-620 [3]) | GI50 (SK-MEL-2) | TGI (SK-MEL-2) | CC50 (SK-MEL-2) | growth at 10 µM (T47D [4]) | growth at 0.1 µM (HCT-116) | growth at 100 µM (MOLT-4) | growth at 100 µM (OVCAR-5) | growth at 100 µM (ACHN) | growth at 100 µM (MDA-MB-468 [5]) | also measured
1 | COc1ccc(-c2nn3cc(-c4cccc(N)c4)nc3s2)cc1 | 26% | 51% | 40% | -11% | 54% | 11% | 26% | 20% | 6.08 µM | 76.6 µM | > 100 µM | 5.35 µM | 31.9 µM | > 100 µM | 7% | 99% | 7% | -23% | -53% | -16% | growth at 0.1 µM (SK-OV-3): 97%; growth at 0.1 µM (RXF 393 [6]): 85%; growth at 0.1 µM (MCF7): 78%; growth at 0.1 µM (T47D [7]): 86%; growth at 0.1 µM (MDA-MB-468 [8]): 80%; growth at 0.01 µM (NCI-H522): 82%; growth at 0.01 µM (HCT-15): 98%; growth at 0.01 µM (Malme-3M [9]): 102%; growth at 0.01 µM (UACC-62 [10]): 93%; growth at 0.01 µM (PC-3): 91%; growth at 0.01 µM (T47D [11]): 97%; growth at 1 µM (LOX IMVI): 77%; growth at 1 µM (Malme-3M [12]): 71%; growth at 1 µM [13]: 85%; growth at 1 µM (RXF 393 [14]): 63%; growth at 1 µM (T47D [15]): 57%
2 | COc1ccc(-c2nn3cc(-c4ccc(O)cc4O)nc3s2)cc1 | -6% | 34% | 26% | -82% | 22% | 14% | 24% | 9% | 3.96 µM | > 100 µM | > 100 µM | 2.85 µM | 14.2 µM | > 100 µM | -29% | 93% | -22% | 2% | 6% | -27% | growth at 0.1 µM (SK-OV-3): 94%; growth at 0.1 µM (RXF 393 [6]): 104%; growth at 0.1 µM (MCF7): 89%; growth at 0.1 µM (T47D [7]): 89%; growth at 0.1 µM (MDA-MB-468 [8]): 78%; growth at 0.01 µM (NCI-H522): 89%; growth at 0.01 µM (HCT-15): 96%; growth at 0.01 µM (Malme-3M [9]): 87%; growth at 0.01 µM (UACC-62 [10]): 98%; growth at 0.01 µM (PC-3): 96%; growth at 0.01 µM (T47D [11]): 104%; growth at 1 µM (LOX IMVI): 82%; growth at 1 µM (Malme-3M [12]): 61%; growth at 1 µM [13]: 81%; growth at 1 µM (RXF 393 [14]): 55%; growth at 1 µM (T47D [15]): 71%
